rRNA inh HTS: inhibitors of bacterial rRNA selective over humanized ribosomes. E. coli WT GFP vs humanized-ribosome RFP mutants, fluorescence, 24 h; hits give low values; DMSO median 0, no signal -100. GFP signal change (wild-type ribosome), % (no concentration beside the values). hit rate 1.6% among 350,000;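 active = significant combined selectivity score with lowered wild-type GFP, culture density cut under 30%, mutant RFP and density less affected; inactive = any of these conditions unmet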
ERAP1 inh: ERAP1 (human) enzyme inhibition | inhibition, % at 10.7 µM | recombinant ERAP1, Leu-AMC fluorescence, 60 min | hit rate 0.15% among 340,000 | Q9NZ08 | AID 652197;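 active = mean replicate inhibition of at least 30%, or all replicates individually reaching that 30% level; inactive = mean below 30% and not every replicate reaching it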;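 note: 0% = neutral control wells and 100% = L-leucinethiol positive control wells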
SIRT5 block: sirtuin-5 (human) deacylase inhibition; AID 652115; Q9NXA8; hit rate 1.1% among 330,000; inhibition, % at 15 µM; Purified SirT5, succinyl-peptide AMC, trypsin-coupled fluorescence; in the data active = inhibition above about 15%; inconclusive = no clear call, values can overlap the other calls
MLL AF4-AF9 inh: MLL-AF4/AF9 protein interaction inhibition | inhibition, % at 10 µM | hit rate 0.47% among 350,000 | AlphaScreen, biotin-AF4 peptide binding to FLAG-AF9 | P42568;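 active = every replicate reaching a set inhibition limit, whatever the replicate mean, cut at about 25% in these data; inconclusive = mean inhibition reaches that limit but some replicates miss it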;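 note: 0% = plate neutral control median and 100% = total signal loss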
Target sequence (P42568 whole entry, looked up): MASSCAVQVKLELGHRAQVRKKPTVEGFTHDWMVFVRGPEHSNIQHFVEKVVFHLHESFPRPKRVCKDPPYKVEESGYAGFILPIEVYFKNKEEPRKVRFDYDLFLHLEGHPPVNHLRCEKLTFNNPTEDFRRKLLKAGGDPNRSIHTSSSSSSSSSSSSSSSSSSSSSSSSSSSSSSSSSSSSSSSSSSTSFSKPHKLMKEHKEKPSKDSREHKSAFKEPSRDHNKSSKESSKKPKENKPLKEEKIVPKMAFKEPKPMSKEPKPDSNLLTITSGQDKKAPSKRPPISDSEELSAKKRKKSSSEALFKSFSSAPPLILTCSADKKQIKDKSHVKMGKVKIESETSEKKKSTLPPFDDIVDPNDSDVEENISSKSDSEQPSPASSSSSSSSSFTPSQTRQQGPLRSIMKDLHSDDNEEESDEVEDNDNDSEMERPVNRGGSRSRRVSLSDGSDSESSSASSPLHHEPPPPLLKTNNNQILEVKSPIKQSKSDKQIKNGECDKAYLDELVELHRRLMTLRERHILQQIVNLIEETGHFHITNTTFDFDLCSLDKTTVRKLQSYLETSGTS
S100A4 MyoIIA: inhibitors of human S100A4 binding to myosin IIA peptide; inhibition, % at 10.7 µM; S100A4/TAMRA-MyoIIA peptide fluorescence polarization; AID 652163; P26447; hit rate 0.14% among 360,000;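 active = mean inhibition of at least 70% across replicates, with every replicate also reaching that level; inconclusive = mean inhibition reaches 70% but some replicates fall short; inactive = mean inhibition below 70%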
Target sequence (P26447 whole entry, looked up): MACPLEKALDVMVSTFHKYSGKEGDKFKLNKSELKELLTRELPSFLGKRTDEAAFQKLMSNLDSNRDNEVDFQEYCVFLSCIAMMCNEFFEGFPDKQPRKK
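Compound dosing: one dose per compound; test system: human S100A4 monomer with TAMRA-labelled myosin IIA peptide; probe or stimulus: TAMRA-labelled myosin IIA heavy-chain peptide probe, 5 nM; medium: HEPES buffer with Ca2+, pH 7.2; schedule: 5 min incubation before reading; benchmarks: neutral control DMSO, positive control TFP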
E-sel inducer: induces E-selectin expression in human endothelial cells | P16581 | HUVEC E-selectin immunofluorescence imaging; normalized: neutral wells 0, TNF-alpha wells 100 | activation, % at 7.58 µM | hit rate 0.37% among 260,000 | AID 686992;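 active = mean E-selectin-positive cell signal at least 10% of the positive control, reached in at least 60% of replicates, without over 20% cell loss; inconclusive = no rule given, readout overlaps actives, possibly toxicity-flagged; inactive = the rest, including those meeting only one limit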
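System: HUVEC, human umbilical vein endothelial cells; quantity: 3,000 cells/well; buffer or medium: EGM-2 medium, gelatin-coated wells; dosing: single-point compound dose; detection: immunofluorescence imaging; evaluation: % PE-positive cells; benchmarks: TNF-alpha, DMSO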
* hit, by the source's call; ? = inconclusive; · = no result given. Shown are actives, neighbours in structure and some others; about 3.4% of the full set was active somewhere.

SMILES | rRNA inh HTS | ERAP1 inh | SIRT5 block | MLL AF4-AF9 inh | S100A4 MyoIIA | E-sel inducer
CC(C)N1CCN(Cc2cnc(-c3ccccc3)s2)CC1CCO (centres undefined) | 17.1 | -1.7 | 22.0* | -4.9 | 56.7 | ·
Cc1ccnc(NCc2cccc3ccccc23)c1 | -34.4 | -0.3 | 53.5* | 0.7 | -1.9 | ·
CCC(CO)Oc1cc(NC(=O)c2ccc(N)cc2)c2ncn(C(C)C)c2c1 (centres undefined) | -20.0* | 5.8 | -1.0 | 3.8 | 5.2 | -0.1
Cc1ccc(C2(CCNCc3ccc(N(C)C)cc3)CCOC(C(C)C)C2)cc1 (centres undefined) | -54.5 | -2.9 | -0.4 | 39.6* | -11.6 | 0.3
CCN(CC)CC(=O)Nc1sc(C)cc1C(=O)c1ccc(C)cc1 | -12.8 | 18.8 | -4.8 | 1.7 | 0.5 | -0.2
CN1c2ccc(-c3ccc(F)cc3)cc2[C@@H]2[C@@H](CCN2C(=O)CC2CC2)[C@H]1CO | -23.1 | · | · | · | · | ·
O=C(CSc1nnnn1C1CCCCC1)NCc1cccs1 | -1.4 | 2.5 | -3.0 | -1.2 | 4.0 | ·
O=C(c1ccccc1)c1ccc(-c2ccc(O)cc2)cc1 | -28.3* | -8.7 | 0.5 | 2.3 | 6.0 | 0.4
OC(CNC1CCCCCC1)COc1cccc2ccccc12 (centres undefined) | -5.9 | 2.7 | -6.9 | 3.6 | 0.0 | -0.1
CC=Cc1ccc2n(c1=O)C[C@H]1[C@H](CO)[C@@H](C(=O)N3CCCCC3)N(Cc3ccccc3)[C@@H]21 (mixture of isomers) | -4.7 | 5.4 | 6.5 | -0.4 | 23.3 | -0.5
CNC[C@H]1Oc2ccc(N)cc2CC(=O)N(C)C[C@@H]1C | -0.5 | · | · | · | · | ·
O=C(Nc1ccccc1)N1CCCCN2[C@H](C1)[C@@H](c1ccc(C#CC3CC3)cc1)[C@@H]2CO | -57.0 | 1.3 | -0.9 | 1.3 | 1.2 | -0.6
Cc1noc(C)c1NC(=O)Nc1ccc2c(c1)C(=O)N([C@H](C)CO)C[C@H](C)[C@@H](CN(C)Cc1ccc(Cl)c(Cl)c1)OCCCC[C@@H](C)O2 | 2.7 | -1.0 | 2.9 | -4.2 | -0.6 | -0.3
Cc1ccc(S(=O)(=O)Nc2ccc3c(c2)C(=O)N([C@@H](C)CO)C[C@H](C)[C@H](CN(C)Cc2ccncc2)OCCCC[C@@H](C)O3)cc1 | 2.6 | -4.3 | 3.7 | 0.8 | 6.2 | ·
COc1ccccc1-c1ccc(SCc2ccc(C)cc2)nn1 | -11.9 | 0.9 | 1.0 | -3.8 | -1.3 | 8.1
CC(C)NC(=O)Nc1ccc2c(c1)C(=O)N([C@@H](C)CO)C[C@H](C)[C@H](CN(C)C(=O)NC(C)C)OCCCC[C@@H](C)O2 | 4.7 | 0.7 | 24.3* | -4.6 | 15.3 | ·
CN(C)CC#Cc1ccc([C@H]2[C@H]3CN(CC4CC4)CCCCN3[C@H]2CO)cc1 | 2.2 | 2.8 | -4.5 | 19.3 | 8.3 | -0.2
CC(C)NC(=O)N(C)C[C@H]1Oc2ccc(NC(=O)NC3CCCCC3)cc2CC(=O)N([C@H](C)CO)C[C@H]1C | 0.7 | 1.9 | 0.5 | -2.3 | -4.8 | ·
C[C@H](CO)N1C[C@H](C)[C@@H](CN(C)Cc2ccc3c(c2)OCO3)OCCCC[C@H](C)Oc2ccc(NS(=O)(=O)c3ccc(Cl)cc3)cc2C1=O | 2.6 | -3.0 | 8.9 | 9.0 | -29.7 | ·
CCCC1CC(C(=O)NC(C(C)Cl)C2OC(SC)C(O)C(O)C2O)N(C)C1 (centres undefined) | -32.4* | -1.4 | 0.5 | -1.3 | -5.6 | 1.9
CC(C)C#Cc1ccc2c(c1)O[C@@H](CN(C)S(C)(=O)=O)[C@H](C)CN([C@@H](C)CO)S2(=O)=O | -4.6 | -3.3 | -0.8 | 0.6 | 3.7 | 1.1
CCCNC(=O)N1CC2(CN(Cc3cccc(OC)c3)C2)c2c(n(C)c3cc(OC)ccc23)[C@H]1CO | -2.5 | -0.7 | 5.1 | ? | 20.0 | 0.2
Cc1noc(C)c1NC(=O)Nc1ccc2c(c1)C(=O)N([C@H](C)CO)C[C@@H](C)[C@@H](CN(C)C(=O)Nc1ccc(C(F)(F)F)cc1)O2 | -16.2 | -2.8 | -3.9 | 0.7 | -10.4 | 0.0
N#Cc1nc(COc2ccccc2)oc1N1CCOCC1 | -9.0 | -0.6 | 0.8 | · | -4.5 | ·
O=C(Nc1ccc(N2CCOCC2)cc1)c1ccc([N+](=O)[O-])o1 | -19.2* | 3.2 | -3.8 | 2.1 | 1.3 | -0.3
SMILES | rRNA inh HTS | ERAP1 inh | SIRT5 block | MLL AF4-AF9 inh | S100A4 MyoIIA | E-sel inducer
CSc1ccc(N=Nc2c(C)[nH]n(C)c2=O)cc1 | -24.4* | 1.3 | -0.5 | 16.1 | -4.5 | ·
CC(=O)Nc1ccc(N2C(=O)CSC2c2ccc([N+](=O)[O-])cc2)cc1 (centres undefined) | 9.5 | 0.1 | 27.2* | 2.1 | -10.0 | 0.1
CCO[C@H]1OC(C(=O)N2CCN(Cc3ccc4c(c3)OCO4)CC2)=C[C@@H](c2ccc3c(c2)OCO3)[C@@H]1CCCO | -22.5* | 0.3 | 0.4 | 6.3 | -3.3 | -0.8
C=CCNC(=O)COc1ccc(Oc2ccccc2)cc1 | -14.8 | 2.9 | -2.2 | -1.8 | 2.6 | 2.5
C[C@@H]1CN([C@@H](C)CO)S(=O)(=O)c2ccc(C#Cc3ccccc3F)cc2O[C@@H]1CN(C)C(=O)c1ccc2c(c1)OCO2 | -5.5 | -0.7 | 25.8* | -0.9 | -9.0 | -0.1
CCCCOc1ccc(C(=O)NCCN2CCC(n3c(=O)[nH]c4ccccc43)CC2)cc1 | -44.9* | -2.6 | -2.6 | -0.1 | 13.7 | -0.1
O=C(CCCCCn1nnc2ccccc2c1=O)Nc1ccccc1F | 10.4 | 3.6 | -7.3 | 0.8 | -9.1 | ·
C[C@@H]1CN([C@@H](C)CO)C(=O)Cc2cc(NC(=O)Cn3cnnn3)ccc2O[C@H]1CN(C)C(=O)Nc1ccc(F)cc1 | 7.1 | · | · | · | · | 86.0*
CCN1C(=O)C(CC(=O)Nc2ccc(OC)cc2)N(Cc2cccs2)C1=S (centres undefined) | -30.7* | 1.5 | -0.5 | -0.8 | 1.8 | ·
CC(C)CC#Cc1ccc2c(c1)O[C@@H](CN(C)CC1CCOCC1)[C@H](C)CN([C@H](C)CO)S2(=O)=O | -17.5 | -0.8 | 16.7* | 8.1 | -16.6 | 0.7
C[C@H]1CN([C@@H](C)CO)C(=O)c2cc(NS(C)(=O)=O)ccc2O[C@@H]1CN(C)Cc1ccc(C(F)(F)F)cc1 | 0.1 | -0.4 | 3.1 | -8.9 | 0.4 | -2.5
COc1ccc(C#Cc2ccc([C@@H]3[C@@H](CO)N4CCCCN(Cc5ccccc5F)C[C@H]34)cc2)cc1 | -59.6 | -0.8 | 0.7 | 29.2* | -2.5 | -0.1
O=C(Nc1ccccc1)Nc1sccc1-c1nc2ccccc2s1 | -20.8* | 0.0 | -2.9 | -2.0 | -8.5 | ·
N#Cc1ccc(C23OCCN2CCn2c3c3ccccc3[n+]2[O-])cc1 (centres undefined) | -2.8 | 5.2 | -1.3 | 47.9* | 3.2 | 0.8
C[C@H](CO)N1C[C@H](C)[C@H](CN(C)C(=O)Nc2ccc(C(F)(F)F)cc2)Oc2ncc(Br)cc2C1=O | -7.2 | 0.5 | -0.1 | -0.5 | -4.7 | -0.1
CCN1[C@@H]2c3ccc(-c4cccc(F)c4)c(=O)n3C[C@H]1[C@H](CO)[C@H]2C(=O)N(C)C | 3.1 | -0.5 | -9.3 | -2.1 | 2.7 | 0.0
O=C(NCc1cccnc1)c1ccc(Cn2c(=S)[nH]c3ccc(Br)cc3c2=O)cc1 | 5.5 | -4.7 | 16.1* | -0.9 | -2.9 | 0.4

Screening data: PubChem BioAssay, Broad Institute
